# Screening data from PubChem BioAssay.
# STAT3 inh: IL-6 driven STAT3 reporter inhibitors, primary screen, U3A cells, luciferase, luminescence, MLSCN library; AID 862, 2007; 190,000 compounds, 0.89% hits; inhibition, % at 5.5 µM; IL-6 STAT3-luciferase reporter; host cell line lacks STAT1;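 active = inhibition above the mean inhibition across all screened compounds plus 3 SD, cut at about 44% in these data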;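 note: 0% = DMSO only wells and 100% = 100 µM nifuroxazide control wells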
# STAT1 inh: STAT1 signaling inhibitors, primary screen, cell-based, HTS, luciferase reporter. NIH 3T3 STAT1-luciferase reporter, IFN-gamma, luminescence. inhibition, % at 5.5 µM. 200,000 compounds, 0.35% hits. AID 920, 2007;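 active = inhibition above a set limit, the mean inhibition across all tested compounds plus 3 SD, cut at about 34% in these data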;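 note: 0% = IFN-gamma with DMSO and 100% = IFN-gamma with 300 µM nifuroxazide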
# STAT3 activator: IL-6 driven STAT3 reporter potentiators, primary screen, U3A cells, luciferase, luminescence, MLSCN library; 190,000 compounds, 0.91% hits; AID 871, 2007; IL-6 STAT3-luciferase reporter; 100% = signal with IL-6 EC80 alone; activation (% of control), % at 5.6 µM;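 active = activation above the screen-wide mean of compound activation plus 3 SD, cut at about 130% in these data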;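 note: 0% = background luminescence of wells with medium and substrate only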
#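 Material: human STAT1-deficient U3A cells with stable STAT3-luciferase reporter / Probe or stimulus: IL-6 stimulus at 33 ng/mL final / Schedule: 1 h compound pre-exposure, 6 h IL-6 stimulation, 37 °C / Technique: luminescence / Read-out basis: percent of IL-6-only median luminescence / Control set: IL-6-only high control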
# STAT1 act: STAT1 signaling activators, primary screen, cell-based, HTS, luciferase reporter | 200,000 compounds, 2.6% hits | NIH 3T3 STAT1-luciferase reporter, IFN-gamma, luminescence; 100% = IFN-gamma alone, no compound | AID 932, 2007 | activation (% of control), % at 5.5 µM;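 active = activation above the screen-wide mean activation plus 3 SD, cut at about 130% in these data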;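 note: raw ratio to IFN-gamma control signal so 100% means no change and 0% no light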
# APP 5'UTR act: activators of APP 5'UTR luciferase reporter, primary screen, SH-SY5Y cells. activation, % at 2 µM. 190,000 compounds, 1% hits. SH-SY5Y APP 5'UTR luciferase reporter, luminescence; zero percent = DMSO vehicle wells;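 active = activation above a set limit, based on mean plus 3 SD of controls, cut at about 140% in these data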
# NF-kB neuron act: activators of NF-kB expression in neurons, primary screen, cell-based, HTS. fold change at 12.5 µM. human neuronal cells, NF-kB reporter expression; stronger effect = higher value. AID 1239, 2008. 190,000 compounds, 1.6% hits; in the data active = fold change above about 3.3
# * hit, by the source's call; x = no result given. An excerpt weighted towards active compounds, which were near 4.9% of everything screened.
SMILES,STAT3 inh,STAT1 inh,STAT3 activator,STAT1 act,APP 5'UTR act,NF-kB neuron act
O=C(O)c1ccc(Nc2nc3c(s2)CCCC3)cc1,80*,69*,32,36,65,3.5*
COCC(=O)N(Cc1cc2ccc(C)c(C)c2n2nnnc12)C1CCCC1,-3,7,111,92,-2,1.2
O=C(CN1CCCC(O)C1)N1c2ccccc2Sc2ccc(C(F)(F)F)cc21 (configuration not stated),-10,1,113,99,-11,1.3
COc1ccc(/C=N/N2C(=O)c3ccccc3C2=O)cc1,2,-3,101,103,2,1.3
CCCCCOc1ccc(Br)cc1/C(C)=N/NC1=NCCN1,-12,6,111,94,-94,2.2
CCOC(=O)c1ccc(NCc2nc3ccccc3n2C)cc1,8,-42,97,139*,85,2.9
Cc1cc(N=Cc2c(O)ccc3ccccc23)no1,-34,10,135*,91,-9,0.98
CCOC(=O)C(=O)N=Nc1c(O)n(C)c2ccccc12,12,-11,94,109,3,1.3
O=C(CCS(=O)(=O)c1cccs1)Nc1ccc(C(=O)NCc2cccs2)cc1,0,-3,101,103,9,0.89
CCN(CC)CCNC(=S)Nc1ccc(F)cc1,3,-7,99,105,-3,1
COc1ccc(/C=C/C(=O)NC2=NCCS2)cc1OC,0,-35,102,132*,14,1.4
Cc1nn(-c2ccccc2)c(N)c1N=Nc1cccnc1,15,-37,89,133*,51,2.3
O=C(Nc1cccc(Br)c1)c1cc2ccccc2o1,-9,-46,110,142*,158*,5.7*
CCOc1cc(C2Nc3ccccc3C(=O)N2c2ccccc2)c(Br)cc1OCC(=O)O (configuration not stated),-2,-9,106,108,29,1.2
c1ccc(Nc2nc(-c3cccs3)cs2)nc1,8,-38,95,136*,181*,9.6*
CCN(CC)C(=O)CSc1nc(-c2ccccc2)ccc1C#N,12,-38,94,132*,19,1.2
CC12COC3(C(=O)Nc4ccccc4)CC1CCC32C (configuration not stated),-2,-6,104,104,-1,0.98
CC(/C=N/NC(=O)c1nn(C)c(C)c1Br)=C\c1ccccc1,10,-36,93,132*,29,2.1
CCCC(=O)Nc1ccc2oc(-c3cncc(Br)c3)nc2c1,16,-44,92,139*,128,3.4*
O=C(COc1ccc(CO)cc1Cl)Nc1ccc(F)cc1,32,-39,78,136*,x,7.7*
COc1cc([N+](=O)[O-])ccc1N/C=C/C(=O)c1cccs1,73*,47*,44,58,136*,4.3*
Cn1cc(Br)c(C(=O)Nc2ncc(Br)s2)n1,15,-33,96,128,109,1.9
CCOC(=O)Cc1cnc(NC(=O)CSc2nc3ncnc(N)c3[nH]2)s1,9,3,95,96,-3,1
C/C(=N\Nc1nc2ccccc2[nH]1)c1ccc(N2CCOCC2)cc1,21,15,84,85,44,2
CCCCN1C(=O)/C(=C/C=C2\SCCN2C)SC1=S,-7,-32,111,130*,62,3
O=C1C2C3c4ccccc4C(c4ccccc43)C2C(=O)N1c1nc(-c2ccccc2)cs1 (configuration not stated),9,-6,98,106,-18,1.1
CCN(CC)c1ccc(/C=N/Nc2nc3ccccc3[nH]2)cc1,-26,-81,125,172*,-12,0.26
